In brackets after ≈: the same amount, converted by molar mass.
What was measured:
Assay type in all cases: functional
[1] = Antifungal activity against Fusarium oxysporum NCIM 1332 by standard agar method
Procedure, shortened: (§1)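 MICs determined by standard agar method; DMSO as solvent control.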

[2] = tested on: Staphylococcus aureus; experiment: Growth inhibition of Staphylococcus aureus NCIM 2010 at 30 ug/ml measured after 12 hrs relative to control; conditions: NCIM 2010, 12 h, read-out: GI
Procedure, shortened: (§2)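 Bacteria grown in LB at 37 °C and 180 rpm to OD 1. Compounds added to wells, then 0.1% inoculum of 1 OD culture (620 nm). Growth read as OD at 620 nm after 8 h for gram-negative and after 12 h for gram-positive strains.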

[3] = tested on: Bacillus subtilis; experiment: Growth inhibition of Bacillus subtilis NCIM 2079 at 30 ug/ml measured after 12 hrs relative to control; conditions: NCIM 2079, 12 h, read-out: GI; procedure, shortened: as §2
[4] = tested on: Staphylococcus aureus; experiment: Growth inhibition of Staphylococcus aureus NCIM 2010 at 10 ug/ml measured after 12 hrs relative to control; conditions: NCIM 2010, 12 h, read-out: GI; procedure, shortened: as §2
[5] = tested on: Staphylococcus aureus; experiment: Growth inhibition of Staphylococcus aureus NCIM 2010 at 3 ug/ml measured after 12 hrs relative to control; conditions: NCIM 2010, 12 h, read-out: GI; procedure, shortened: as §2
[6] = tested on: Bacillus subtilis; experiment: Growth inhibition of Bacillus subtilis NCIM 2079 at 10 ug/ml measured after 12 hrs relative to control; conditions: NCIM 2079, 12 h, read-out: GI; procedure, shortened: as §2
[7] = tested on: Bacillus subtilis; experiment: Growth inhibition of Bacillus subtilis NCIM 2079 at 3 ug/ml measured after 12 hrs relative to control; conditions: NCIM 2079, 12 h, read-out: GI; procedure, shortened: as §2
[8] = tested on: Escherichia coli; experiment: Growth inhibition of Escherichia coli NCIM 2688 at 30 ug/ml measured after 8 hrs relative to control; conditions: NCIM 2688, 8 h, read-out: GI; procedure, shortened: as §2
[9] = tested on: Escherichia coli; experiment: Growth inhibition of Escherichia coli NCIM 2688 at 10 ug/ml measured after 8 hrs relative to control; conditions: NCIM 2688, 8 h, read-out: GI; procedure, shortened: as §2
[10] = tested on: Escherichia coli; experiment: Growth inhibition of Escherichia coli NCIM 2688 at 3 ug/ml measured after 8 hrs relative to control; conditions: NCIM 2688, 8 h, read-out: GI; procedure, shortened: as §2
[11] = tested on: Pseudomonas fluorescens; experiment: Growth inhibition of Pseudomonas fluorescens NCIM 2036 at 30 ug/ml measured after 8 hrs relative to control; conditions: NCIM 2036, 8 h, read-out: GI; procedure, shortened: as §2
[12] = tested on: Pseudomonas fluorescens; experiment: Growth inhibition of Pseudomonas fluorescens NCIM 2036 at 10 ug/ml measured after 8 hrs relative to control; conditions: NCIM 2036, 8 h, read-out: GI; procedure, shortened: as §2
[13] = tested on: Pseudomonas fluorescens; experiment: Growth inhibition of Pseudomonas fluorescens NCIM 2036 at 3 ug/ml measured after 8 hrs relative to control; conditions: NCIM 2036, 8 h, read-out: GI; procedure, shortened: as §2
[14] = tested on: Escherichia coli; experiment: Antibacterial activity against Escherichia coli NCIM 2688 measured after 8 hrs; conditions: NCIM 2688, 8 h; procedure, shortened: as §2
[15] = tested on: Pseudomonas fluorescens; experiment: Antibacterial activity against Pseudomonas fluorescens NCIM 2036 measured after 8 hrs; conditions: NCIM 2036, 8 h; procedure, shortened: as §2
[16] = tested on: Staphylococcus aureus; experiment: Antibacterial activity against of Staphylococcus aureus NCIM 2010 measured after 12 hrs; conditions: NCIM 2010, 12 h; procedure, shortened: as §2
[17] = tested on: Bacillus subtilis; experiment: Antibacterial activity against Bacillus subtilis NCIM 2079 measured after 12 hrs; conditions: NCIM 2079, 12 h; procedure, shortened: as §2
[18] = tested on: Mycobacterium tuberculosis; experiment: Growth inhibition of Mycobacterium bovis BCG ATCC 35743 at dormant stage at 30 ug/ml measured after 12 days by nitrate reductase dye based two fold dilution method relative to control; conditions: BCG str. ATCC 35743, 288 h, read-out: GI
Procedure, shortened: (§3)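 M. bovis BCG was grown in Dubos medium and assayed in Mycobacterium pheli minimal medium (pH 6.6), with compounds from DMSO stocks. Incubation lasted 8 days for active and 12 days for dormant cultures. Viability was read by nitrate reductase at 540 nm against cell-free blanks, with vehicle set as 100% growth. Primary screen was at 30, 10 and 3 µg/ml, in triplicate, mean ± SD. MIC was taken from dose-response curves.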

[19] = tested on: Mycobacterium tuberculosis; experiment: Growth inhibition of Mycobacterium bovis BCG ATCC 35743 at dormant stage at 10 ug/ml measured after 12 days by nitrate reductase dye based two fold dilution method relative to control; conditions: BCG str. ATCC 35743, 288 h, read-out: GI; procedure, shortened: as §3
[20] = tested on: Mycobacterium tuberculosis; experiment: Growth inhibition of Mycobacterium bovis BCG ATCC 35743 at dormant stage at 3 ug/ml measured after 12 days by nitrate reductase dye based two fold dilution method relative to control; conditions: BCG str. ATCC 35743, 288 h, read-out: GI; procedure, shortened: as §3
[21] = tested on: Mycobacterium tuberculosis; experiment: Growth inhibition of Mycobacterium bovis BCG ATCC 35743 at active stage measured after 8 days by nitrate reductase dye based two fold dilution method; conditions: BCG str. ATCC 35743, 192 h; procedure, shortened: as §3
[22] = tested on: Mycobacterium tuberculosis; experiment: Growth inhibition of Mycobacterium tuberculosis H37Ra ATCC 25177 at dormant stage measured after 12 days by XTT dye based two fold dilution method; conditions: H37Ra ATCC 25177, 288 h
Procedure, shortened: (§4)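 MTB H37Ra was grown in Dubos medium, then exposed in Mycobacterium pheli minimal medium (pH 6.6) to compounds dissolved in DMSO. The assay ended on day 8 (active) or day 12 (dormant). Viable cells were measured by XTT reduction menadione assay at 470 nm, blank-corrected, relative to vehicle control. Triplicates were expressed as mean ± SD. MIC came from dose-response curves.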

[23] = tested on: Mycobacterium tuberculosis; experiment: Growth inhibition of Mycobacterium bovis BCG ATCC 35743 at dormant stage measured after 12 days by nitrate reductase dye based two fold dilution method; conditions: BCG str. ATCC 35743, 288 h; procedure, shortened: as §3
[24] = tested on: Mycobacterium tuberculosis; experiment: Growth inhibition of Mycobacterium tuberculosis H37Ra ATCC 25177 at active stage measured after 8 days by XTT dye based two fold dilution method; conditions: H37Ra ATCC 25177, 192 h; procedure, shortened: as §4
[25] = tested on: Candida albicans; experiment: Antifungal activity against Candida albicans NCIM 3471 by standard agar method; procedure, shortened: as §1
[26] = tested on: Aspergillus flavus; experiment: Antifungal activity against Aspergillus flavus NCIM 539 by standard agar method; procedure, shortened: as §1
[27] = tested on: Aspergillus niger; experiment: Antifungal activity against Aspergillus niger NCIM 1196 by standard agar method; procedure, shortened: as §1
[28] = Antifungal activity against Cryptococcus neoformans NCIM 576 by standard agar method; procedure, shortened: as §1

Structure (SMILES) | MIC [1] | inhibition of growth at 30 µg/mL [2] | inhibition of growth at 30 µg/mL [3] | inhibition of growth at 10 µg/mL [4] | inhibition of growth at 3 µg/mL [5] | inhibition of growth at 10 µg/mL [6] | inhibition of growth at 3 µg/mL [7] | inhibition of growth at 30 µg/mL [8] | inhibition of growth at 10 µg/mL [9] | inhibition of growth at 3 µg/mL [10] | inhibition of growth at 30 µg/mL [11] | inhibition of growth at 10 µg/mL [12] | inhibition of growth at 3 µg/mL [13] | MIC [14] | MIC [15] | MIC [16] | MIC [17] | inhibition of growth at 30 µg/mL [18] | inhibition of growth at 10 µg/mL [19] | inhibition of growth at 3 µg/mL [20] | other results
O=C(O)CCN1C(=O)/C(=C/c2cc3ccccc3nc2Cl)SC1=S | 125 µg/mL (≈ 330 µM) | -22.9% | 6.41% | -20.6% | -28.2% | 6.32% | 3% | -59% | -52.5% | -47.5% | -6.76% | -0.29% | -48% | > 30 µg/mL | > 30 µg/mL | > 30 µg/mL | > 30 µg/mL | 49.1% | -18.9% | -3.3% | IC50 [21]: > 30 µg/mL; IC90 [21]: > 30 µg/mL; IC50 [22]: > 30 µg/mL; IC90 [22]: > 30 µg/mL; IC50 [23]: > 30 µg/mL; IC90 [23]: > 30 µg/mL; IC50 [24]: > 30 µg/mL; IC90 [24]: > 30 µg/mL; MIC [25]: 100 µg/mL (≈ 264 µM); MIC [26]: 50 µg/mL (≈ 132 µM); MIC [27]: 75 µg/mL (≈ 198 µM); MIC [28]: 50 µg/mL (≈ 132 µM)
Cc1ccc2nc(Cl)c(/C=C3\SC(=S)NC3=O)cc2c1 | 100 µg/mL (≈ 312 µM) | -44% | -16.6% | -30.8% | -49.2% | -3.58% | -8.73% | -7.51% | -6.34% | -7.51% | 18.4% | 17.5% | 23.9% | > 30 µg/mL | > 30 µg/mL | > 30 µg/mL | > 30 µg/mL | -24.3% | -18.4% | -19.3% | IC50 [21]: > 30 µg/mL; IC90 [21]: > 30 µg/mL; IC50 [22]: > 30 µg/mL; IC90 [22]: > 30 µg/mL; IC50 [23]: > 30 µg/mL; IC90 [23]: > 30 µg/mL; IC50 [24]: > 30 µg/mL; IC90 [24]: > 30 µg/mL; MIC [25]: 175 µg/mL (≈ 545 µM); MIC [26]: 125 µg/mL (≈ 390 µM); MIC [27]: 125 µg/mL (≈ 390 µM); MIC [28]: 150 µg/mL (≈ 468 µM)
Cc1ccc2cc(/C=C3\SC(=S)NC3=O)c(Cl)nc2c1 | 100 µg/mL (≈ 312 µM) | 6.45% | -9.15% | -4.88% | -13.7% | -4.08% | -2.83% | 12.9% | 11.3% | 13.8% | 12.2% | 27.1% | -8.82% | > 30 µg/mL | > 30 µg/mL | > 30 µg/mL | > 30 µg/mL | 11.4% | 15% | 11.4% | IC50 [21]: > 30 µg/mL; IC90 [21]: > 30 µg/mL; IC50 [22]: > 30 µg/mL; IC90 [22]: > 30 µg/mL; IC50 [23]: > 30 µg/mL; IC90 [23]: > 30 µg/mL; IC50 [24]: > 30 µg/mL; IC90 [24]: > 30 µg/mL; MIC [25]: 100 µg/mL (≈ 312 µM); MIC [26]: 50 µg/mL (≈ 156 µM); MIC [27]: 75 µg/mL (≈ 234 µM); MIC [28]: 50 µg/mL (≈ 156 µM)
Cc1cccc2cc(/C=C3\SC(=S)N(CCC(=O)O)C3=O)c(Cl)nc12 | 100 µg/mL (≈ 255 µM) | -12.1% | -5.57% | -19.7% | -4.02% | -5.28% | -3.04% | 10.5% | 4.27% | 8.12% | 16% | -2.3% | 4.57% | > 30 µg/mL | > 30 µg/mL | > 30 µg/mL | > 30 µg/mL | 24.8% | 27.9% | 17.2% | IC50 [21]: > 30 µg/mL; IC90 [21]: > 30 µg/mL; IC50 [22]: > 30 µg/mL; IC90 [22]: > 30 µg/mL; IC50 [23]: > 30 µg/mL; IC90 [23]: > 30 µg/mL; IC50 [24]: > 30 µg/mL; IC90 [24]: > 30 µg/mL; MIC [25]: 50 µg/mL (≈ 127 µM); MIC [26]: 150 µg/mL (≈ 382 µM); MIC [27]: 75 µg/mL (≈ 191 µM); MIC [28]: 100 µg/mL (≈ 255 µM)

— ChEMBL document CHEMBL3877264, “Quinolidene-rhodanine conjugates: Facile synthesis and biological evaluation” (Eur J Med Chem, 2017)
